MC4R ag barr: agonists of human melanocortin 4 receptor (MC4R) beta-arrestin; P32245; activation, % at 8.9 µM; U2OS MC4R beta-arrestin complementation, luminescence; percent of melanotan II response, DMSO zero; hit rate 0.98% among 360,000;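 active means activation above a per-plate cutoff, the mean activation of sample wells on that plate plus 3 SD, cut at about 8% in these data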
TLR9-MyD88 block: inhibitors of human TLR9-MyD88 binding | AID 504734 | inhibition, % at 4.98 µM | hit rate 0.21% among 340,000 | CHO BLA complementation TLR9-MyD88, CCF4 FRET ratio | Q9NR96+Q99836;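 active means inhibition above the mean over all tested compounds plus 3 SD, cut at about 21% in these data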;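 further: 0% = DMSO only wells and 100% = clavulanate BLA inhibitor control wells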
Target sequence (Q99836 whole entry, looked up): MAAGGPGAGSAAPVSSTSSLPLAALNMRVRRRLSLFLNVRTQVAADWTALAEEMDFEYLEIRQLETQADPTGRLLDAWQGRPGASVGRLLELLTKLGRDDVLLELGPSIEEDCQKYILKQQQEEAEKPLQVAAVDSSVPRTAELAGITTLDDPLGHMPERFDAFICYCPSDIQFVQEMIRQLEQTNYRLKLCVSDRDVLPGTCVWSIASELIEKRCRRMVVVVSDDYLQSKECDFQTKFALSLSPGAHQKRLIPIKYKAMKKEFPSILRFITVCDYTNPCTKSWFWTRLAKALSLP
Target sequence (Q9NR96 whole entry, looked up): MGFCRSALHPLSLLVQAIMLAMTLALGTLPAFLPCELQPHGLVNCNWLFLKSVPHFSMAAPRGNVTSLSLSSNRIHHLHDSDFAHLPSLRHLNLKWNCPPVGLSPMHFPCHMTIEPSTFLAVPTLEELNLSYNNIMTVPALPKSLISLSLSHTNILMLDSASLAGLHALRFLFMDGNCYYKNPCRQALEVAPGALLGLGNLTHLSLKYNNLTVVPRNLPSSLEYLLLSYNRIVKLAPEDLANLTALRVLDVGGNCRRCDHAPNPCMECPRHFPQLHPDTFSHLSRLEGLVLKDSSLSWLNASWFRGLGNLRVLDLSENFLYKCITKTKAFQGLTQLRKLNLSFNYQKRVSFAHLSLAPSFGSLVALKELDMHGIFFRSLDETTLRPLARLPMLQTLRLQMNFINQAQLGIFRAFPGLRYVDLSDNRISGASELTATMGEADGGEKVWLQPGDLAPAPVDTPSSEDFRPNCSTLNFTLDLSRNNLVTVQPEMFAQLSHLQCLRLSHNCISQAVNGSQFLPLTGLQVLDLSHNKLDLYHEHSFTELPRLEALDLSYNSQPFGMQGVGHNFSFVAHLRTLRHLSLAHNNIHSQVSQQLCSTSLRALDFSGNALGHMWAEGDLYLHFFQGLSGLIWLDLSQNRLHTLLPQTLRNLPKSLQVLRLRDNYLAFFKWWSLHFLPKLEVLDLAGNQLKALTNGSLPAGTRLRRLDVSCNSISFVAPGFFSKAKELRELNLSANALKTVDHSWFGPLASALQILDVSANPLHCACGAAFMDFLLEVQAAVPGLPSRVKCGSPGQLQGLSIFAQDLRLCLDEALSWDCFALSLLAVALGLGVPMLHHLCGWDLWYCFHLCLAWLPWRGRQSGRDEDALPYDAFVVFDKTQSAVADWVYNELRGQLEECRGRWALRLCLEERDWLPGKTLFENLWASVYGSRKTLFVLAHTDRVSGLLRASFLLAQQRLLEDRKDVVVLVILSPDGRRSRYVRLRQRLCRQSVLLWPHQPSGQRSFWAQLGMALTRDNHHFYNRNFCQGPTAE
NOD2 RIPK2 PPI: inhibitors of human NOD2-RIPK2 interaction. O43353. CHO BLA complementation NOD2-RIPK2, CCF4 ratio. inhibition, % at 4.98 µM. hit rate 0.38% among 360,000. AID 624267; in the data active means inhibition above about 21%;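 further: 0% = vehicle only and 100% = reference blocker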
TLR4-MyD88 BLA: TLR4-MyD88 interaction inhibition in cells; O00206+Q99836; HeLa CL3-4 TLR4/MyD88 BLA complementation, FRET ratio; inhibition, % at 8.4 µM; hit rate 0.18% among 200,000; in the data active means inhibition above about 25%;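 further: 0% = vehicle and 100% = reference inhibitor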
MIN6 prolif: inducers of beta-cell replication in MIN6 cells | hit rate 0.29% among 330,000 | AID 2380 | MIN6 cells proliferation, ATPlite luminescence, 48 h; cells starved in 0.2% serum; 100% = growth in 10% serum | proliferation, % at 10 µM;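 active means compounds whose signal lies at least 3.5 SD above the mean of all wells on their plate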;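 further: 0% = DMSO-treated cells in low-serum medium and 100% = 10% serum control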
MC4R antagonist: human MC4R antagonism in cAMP assay. MC4R-expressing cells, MTII-stimulated cAMP, LANCE TR-FRET. inhibition, % at 6.5 µM. P32245. hit rate 0.48% among 360,000;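 active means inhibition above its plate's cutoff, the mean of tested wells on that plate plus 3 SD, cut at about 29% in these data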;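 further: 0% = Melanotan II alone and 100% = Melanotan II plus saturating MCL0020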
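System: U2OS-MC4R stable cell line; Technique: Eu-cAMP/anti-cAMP TR-FRET, emission 671 nm; Repeats: single well per compound; Also added: Melanotan II; Dosing: one concentration, 6.5 µM nominal; Schedule: 30-min compound, 1-h challenge, 1-h detection, room temperature.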
U2OS cAMP counter: counter-screen for MC4R antagonists: nonselective cAMP signaling inhibitors. shares compounds with MC4R antagonist. parental U2OS, forskolin cAMP, LANCE TR-FRET. inhibition, % at 6.5 µM. hit rate 26% among 1,600;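 active means mean inhibition over triplicates above the low-control well mean plus 3 SD, set per campaign, cut at about 13% in these data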;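 further: signal is single emission at 671 nm which falls as cellular cAMP rises; 0% = forskolin-stimulated wells and 100% = buffer without forskolin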
MC4R antag conf: human MC4R cAMP antagonism confirmation; shares compounds with MC4R antagonist; MC4R-expressing cells, MTII-stimulated cAMP, TR-FRET; inhibition, % at 6.5 µM; hit rate 27% among 1,600; AID 602195; in the data active means inhibition above about 29%;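 further: 0% = agonist stimulated wells alone and 100% = agonist stimulated wells plus saturating reference antagonist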
The depositor's hits bear a star; . = no result shown; ! = not active in a repeat. Hits are enriched below; roughly 2.1% of the tested compounds scored in any of these assays.

SMILES | MC4R ag barr | TLR9-MyD88 block | NOD2 RIPK2 PPI | TLR4-MyD88 BLA | MIN6 prolif | MC4R antagonist | U2OS cAMP counter | MC4R antag conf
CC(C)(C)C(=O)Nc1ccc(Sc2ccc([N+](=O)[O-])cc2)cc1 | 3.7 | -11.2 | -7.8 | -3.3 | 0.0 | 14.9 | . | .
COc1cccc(/C=N/n2c(-c3ccco3)nc3ccccc3c2=O)c1OC | -1.7 | -1.1 | 6.4 | 8.3 | 1.1 | 0.1 | . | .
O=C(C[n+]1ccccc1)N1CCCc2ccccc21 | 3.8 | 4.9 | -7.8 | -5.9 | -1.3 | 1.8 | . | .
CCOC(=O)c1c(-c2ccc(C)o2)csc1NC(=O)COC(=O)c1cccs1 | -1.4 | 1.4 | 16.4 | 11.2 | -3.6 | 31.4* | 4.5 | 15.0
CC1CCCCC1NC(=O)/C(C#N)=C/c1ccccc1F (configuration not stated) | -1.6 | -4.1 | 5.6 | 2.4 | -5.8 | 35.4* | 5.4 | 14.2
Cc1ccc(CC(=O)N2CCN(c3cccc(C(F)(F)F)c3)CC2)cc1 | 2.8 | -4.6 | -4.7 | -2.9 | -1.4 | 33.2* | -0.8 | 0.3
CC1CN(C(=O)COC(=O)c2cc(=O)[nH]c3ccccc23)CC(C)O1 (configuration not stated) | -1.1 | 5.4 | 2.1 | . | . | -0.9 | . | .
COc1ccccc1CNC(=O)CN1C(=O)COc2ccc(S(=O)(=O)N3CCCCC3)cc21 | -2.7 | -3.9 | -2.9 | . | -0.8 | 3.3 | . | .
COc1cc(/C=N/NC(=O)c2ccccn2)ccc1OC(=O)c1ccc(Br)cc1 | 1.9 | -5.3 | -2.6 | . | -5.6 | -0.5 | . | .
Cc1cc(-c2sccc2Br)nc(-n2cccc2)n1 | 3.8 | -3.5 | 1.5 | 1.7 | . | 34.8* | 8.7 | 3.5
NC(=O)CC1C(=O)N(c2ccc(Cl)cc2)C(=S)N1NC(=O)c1cccc(F)c1 (configuration not stated) | 0.8 | -8.4 | -5.6 | . | 0.5 | -1.8 | . | .
CC(NC(=O)CSc1nnnn1C1CC1)c1ccccc1Br (configuration not stated) | -1.2 | -1.5 | -2.3 | . | 0.0 | 4.4 | . | .
O=C1c2ccccc2NC(c2ccccc2Br)N1CCCN1CCOCC1 (configuration not stated) | -1.4 | -4.2 | -8.8 | 8.8 | -2.9 | 29.0* | 1.5 | 1.1
O=C(CN(C(=O)CNC(=O)c1cccs1)c1ccccc1F)NC1CCCCC1 | 1.5 | -8.9 | -4.3 | . | -1.5 | 21.9 | . | .
O=C(COc1ccccc1[N+](=O)[O-])OCC(=O)c1ccc(Br)s1 | -1.3 | -6.7 | -3.3 | . | -3.4 | 45.1* | 13.8* | 37.6*
CC(C)Sc1nc2ncnc(N)c2[nH]1 | -1.6 | 0.7 | 1.5 | 1.2 | -1.3 | 4.7 | . | .
Cc1ccc(C)c(S(=O)(=O)NCC(=O)OCC(=O)Nc2sccc2C(N)=O)c1 | -1.2 | 2.0 | -4.3 | . | -0.2 | 49.0* | 13.4* | 32.9*
CCOc1ccc(-c2nnc3ccc(SCC(=O)N4CCN(c5ccccc5)CC4)nn23)cc1 | 0.3 | -0.7 | -1.2 | . | . | 31.8* | 2.9 | 4.3
O=C(COc1ccc([N+](=O)[O-])cc1)Nc1ccc(N2CCN(C(=O)c3ccco3)CC2)cc1 | 4.4 | -4.7 | 2.0 | . | 2.1 | 17.9 | . | .
CCCNc1nc(Cl)nc(NC(C)(C)C)n1 | -1.2 | -21.2 | -10.0 | -3.0 | -0.4 | 17.2 | . | .
CCSc1nnc(NC(=O)c2nc(S(=O)(=O)Cc3ccc(F)cc3)ncc2Cl)s1 | -2.0 | 0.3 | 4.0 | . | -4.7 | 49.1* | 14.4* | 20.3
CCn1c(CC(=O)Nc2ccc(F)cc2)nnc1SCC(=O)Nc1nnc(C)s1 | 2.7 | 0.4 | -3.3 | . | 0.0 | 29.7* | -0.6 | 0.3
CC1CCCCN1S(=O)(=O)c1cnc(Cl)c(Br)c1 (configuration not stated) | -1.2 | -1.6 | 8.4 | 5.3 | -4.8 | 33.3* | 12.8 | 16.5
Cc1ccccc1C(=O)NNC(=O)CCc1ccccc1 | 2.5 | -0.7 | -10.8 | 3.2 | 7.5 | 32.1* | -2.2 | -2.9
CSCCC(NC(=O)c1ccccc1Cl)C(=O)Nc1ccc(C)c(S(=O)(=O)N2CCOCC2)c1 (configuration not stated) | 3.0 | 3.8 | 4.7 | . | -0.8 | 29.2* | 8.4 | 12.6
SMILES | MC4R ag barr | TLR9-MyD88 block | NOD2 RIPK2 PPI | TLR4-MyD88 BLA | MIN6 prolif | MC4R antagonist | U2OS cAMP counter | MC4R antag conf
Cc1ccc(OCCC(=O)OCC(=O)NC(=O)NC2CCCCC2)cc1 | 6.4 | 12.0 | 0.7 | . | 1.6 | -5.6 | . | .
COCCN(CCOC)C(=O)CSc1ccc(S(=O)(=O)N2CCN(C)CC2)cn1 | -1.0 | 1.9 | 5.7 | . | -1.2 | -2.8 | . | .
CN(C)S(=O)(=O)c1ccc(N2CCCC2)c(C(=O)N2CCN(c3ccc([N+](=O)[O-])cc3)CC2)c1 | -1.9 | -1.1 | -10.8 | -2.7 | 1.1 | 33.6* | 2.4 | 7.1
O=C(O)c1cccc(S(=O)(=O)Nc2ccccc2-c2ccccc2)c1 | 0.4 | -0.3 | 0.0 | -6.4 | -4.1 | 29.1* | 2.9 | -8.3
CC(=O)N1N=C(c2ccc(C)cc2)CC1c1ccco1 (configuration not stated) | -0.8 | -2.0 | -6.1 | 3.3 | -4.0 | 29.5* | 12.5 | 2.5
CC(OC(=O)CCCC(=O)Nc1ccccc1)C(=O)c1ccccc1 (configuration not stated) | -0.9 | -3.3 | -1.0 | . | -4.6 | 2.2 | . | .
CC(C)N(Cc1ccccc1)C(=O)COC(=O)c1cnc(Cl)c(Cl)c1 | -3.5 | -4.5 | 9.7 | . | -6.5 | 45.3* | 33.2* | 52.3*
Cc1cccc(C)c1NC(=O)C1(C)CN(S(C)(=O)=O)CC(=O)N1CC(F)(F)F (configuration not stated) | . | . | -2.0 | . | . | . | . | .
COc1ccc(-n2c(SC3CCOC3=O)nc3ccccc32)cc1 (configuration not stated) | -0.6 | 1.3 | 6.2 | 0.9 | -2.4 | 42.1* | 10.7 | 22.8
CCOC(=O)CSc1nnc(NC(=O)c2cccc([N+](=O)[O-])c2)s1 | -0.7 | 9.6 | 4.4 | 2.2 | -1.6 | 38.7* | 2.7 | -0.5
COC(c1ccc(Cl)cc1)(c1ccc(Cl)cc1)C(Oc1nc(C)cc(C)n1)C(=O)O (configuration not stated) | -2.3 | -9.5 | 2.3 | . | -3.7 | 2.2 | . | .
CC[C@@H](C)[C@H](CNC)NC[C@@H](Cc1cccc2ccccc12)NCCc1cccc(C(F)(F)F)c1 | 6.2 | -6.6 | 18.9 | . | -6.8 | 11.4 | . | .
CC(=O)c1ccc(NC(=O)C2(S(=O)(=O)c3ccccc3)CC2)cc1 | 0.4 | -0.3 | 2.8 | -0.4 | 0.2 | 29.7* | 0.1 | -3.4
Cc1ccc(C(=O)NCC(=O)OCC(=O)Nc2ccc(Cl)cc2C(F)(F)F)cc1C | 3.6 | -9.6 | -6.3 | -1.8 | 0.0 | 28.8* | 6.3 | 17.6
CCc1cc(-c2nnn(CCC3COCCO3)c2CC)cc(CC)c1-c1cn(CCc2c[nH]c3ccccc23)nn1 (configuration not stated) | -1.7 | 6.5 | 0.4 | . | . | 0.7 | . | .
COc1cccc(/C=C/C2=CC(C)(C)NC(=S)N2)c1 | -1.8 | -11.3 | -4.1 | -12.2 | -3.8 | 28.7* | -3.1 | -9.6

Assay outcomes (PubChem BioAssay)
